# Results taken from ChEMBL document CHEMBL3232778, “One-pot synthesis and radical scavenging activity of novel polyhydroxylated 3-arylcoumarins” (Eur J Med Chem, 2014).
# Activity calls are given as the source filed them. The calls are words filed in the database; no cut-off is given here.
# Experiments:
# [1] = tested on: Radical scavenging activity; assay: Antioxidant activity assessed as DPPH radical scavenging activity by spectrophotometry; type: functional
# How it was run: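 DPPH• in methanol, prepared daily and kept from light; 0.5 mL test solution in methanol (4-25 µM) added to 0.5 mL of 100 µM DPPH•. Absorbance read at 518 nm at intervals until equilibrium, with a methanol blank; triplicates, five analyte concentrations. %DPPH• remaining = Af/A0×100; concentration plotted against % remaining to get the 50% scavenging value.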
# [2] = tested on: Radical scavenging activity; assay: Antioxidant activity assessed as DPPH radical scavenging activity up to 100 uM by spectrophotometry; type: functional
SMILES,EC50 [1] [µM],Activity [2]
O=C(O)c1ccccc1-c1cc2cc(O)ccc2oc1=O,–,inactive
O=C(O)c1ccccc1-c1cc2cccc(O)c2oc1=O,–,inactive
O=C(O)c1ccccc1-c1cc2ccccc2oc1=O,–,inactive
O=C(O)c1ccc(O)c(O)c1 [PROTOCATECHUIC ACID],8.83,–
O=C(O)c1cc(O)c(O)cc1-c1cc2cc(O)c(O)cc2oc1=O,5.3,–
O=C(O)c1ccccc1-c1cc2ccc(O)c(O)c2oc1=O,3.59,–
O=C(O)c1ccccc1-c1cc2ccc(O)cc2oc1=O,–,inactive
O=C(O)c1cc(O)c(O)c(O)c1 [GALLIC ACID],5.34,–
Cc1c(C)c2c(c(C)c1O)CCC(C)(C(=O)O)O2 (stereo not given) [TROLOX],9.34,–
O=C(O)c1ccccc1-c1cc2c(O)cccc2oc1=O,–,inactive
O=C(O)c1ccccc1-c1cc2cc(Br)ccc2oc1=O,–,inactive
O=C(O)c1cc(O)c(O)cc1-c1cc2ccc(O)cc2oc1=O,6.02,–

# More lines, main results first:
EC50 [1] [µM],SMILES,Activity [2]
6.86,O=C(O)c1cc(O)c(O)cc1-c1cc2c(O)cccc2oc1=O,–
4.02,O=C(O)c1cc(O)c(O)cc1-c1cc2cc(Br)ccc2oc1=O,–
3.39,O=C(O)c1cc(O)c(O)cc1-c1cc2ccc(O)c(O)c2oc1=O,–
4.09,O=C(O)c1cc(O)c(O)cc1-c1cc2cccc(O)c2oc1=O,–
5.32,O=C(O)c1ccccc1-c1cc2cc(O)c(O)cc2oc1=O,–
5.14,O=C(O)c1cc(O)c(O)cc1-c1cc2ccccc2oc1=O,–
9.48,O=C(O)/C=C/c1ccc(O)c(O)c1 [CAFFEIC ACID],–
3.17,O=C(O)c1cc(O)c(O)cc1-c1cc2cc(O)ccc2oc1=O,–
